# Laboratory results as given in ChEMBL document CHEMBL1124216, “A novel class of potential central nervous system agents. 3-Phenyl-2-(1-piperazinyl)-5H-1-benzazepines” (1988).
# Tests used:
# Type in all cases: functional
# [1] = system: Mus musculus; assay: Antireserpine activity (RES) of mice after peroral administration of 100 mg/kg of compound; No inhibition; conditions: route oral
# [2] = system: Mus musculus; assay: Antitremorine activity(TRM) of mice after peroral administration of 100 mg/kg of compound; Moderate inhibition (51-71%); conditions: route oral
# [3] = system: Mus musculus; assay: Antimaximal electroshock seizure (MES) activity in mice after peroral administration of 100 mg/kg of compound; 5/5; conditions: route oral
# [4] = system: Mus musculus; assay: Antiexploratory activity (EXPL) of mice determined by an antimex activity meter,100 mg/kg of dose was administered perorally; No inhibition
# [5] = system: Mus musculus; assay: Antimaximal electroshock seizure (MES) activity in mice after peroral administration of 10 mg/kg of compound; 0/5; conditions: route oral
# [6] = system: Mus musculus; assay: Antireserpine activity (RES) of mice after peroral administration of 50 mg/kg of compound; Slight inhibition (31-50%); conditions: route oral
# [7] = system: Mus musculus; assay: Antiexploratory activity (EXPL) of mice determined by an antimex activity meter, 50 mg/kg of dose was administered perorally; Slight inhibition (31-50%); conditions: route oral
# [8] = system: Mus musculus; assay: Antimaximal electroshock seizure (MES) activity in mice after peroral administration of 100 mg/kg of compound; 0/5; conditions: route oral
# [9] = system: Mus musculus; assay: Antitremorine activity(TRM) of mice after peroral administration of 100 mg/kg of compound; Slight inhibition (31-50%); conditions: route oral
# [10] = system: Mus musculus; assay: Antiexploratory activity (EXPL) of mice determined by an antimex activity meter, 50 mg/kg of dose was administered perorally; No inhibition; conditions: route oral
# [11] = system: Mus musculus; assay: Antireserpine activity (RES) of mice after peroral administration of 50 mg/kg of compound; No inhibition; conditions: route oral
# [12] = system: Mus musculus; assay: Antitremorine activity(TRM) of mice after peroral administration of 100 mg/kg of compound; No inhibition; conditions: route oral
# [13] = system: Mus musculus; assay: Antireserpine activity (RES) of mice after peroral administration of 100 mg/kg of compound; Slight inhibition (31-50%); conditions: route oral
# [14] = system: Mus musculus; assay: Antiexploratory activity (EXPL) of mice determined by an antimex activity meter, 100 mg/kg of dose was administered perorally; Slight inhibition (31-50%); conditions: route oral
# [15] = system: Mus musculus; assay: Antiexploratory activity (EXPL) of mice determined by an antimex activity meter, 100 mg/kg of dose was administered perorally; No inhibition; conditions: route oral
# [16] = system: Mus musculus; assay: Antitremorine activity(TRM) of mice after peroral administration of 100 mg/kg of compound; conditions: route oral
# [17] = system: Mus musculus; assay: The homovanillic acid (HVA) levels in mouse brain at 10 mg/kg of dose.
# Procedure, shortened: (§1)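 Mice dosed orally in 0.5% aqueous tragacanth; brains of five mice per compound pooled. Homovanillic acid measured in brain extracts and reported as brain level.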
# [18] = system: Mus musculus; assay: Exploratory activity of mice determined by an antimex activity meter, 50 mg/kg of dose was administered perorally; conditions: Mus musculus, po
# Procedure, shortened: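 Male Std-ddY mice (20-25 g), five per dose; compound in 0.5% aqueous tragacanth given orally. Two hours later each mouse placed in an Animex activity meter cage and locomotor activity counted for 3 min. Mean suppression expressed as percent inhibition of control; ED50 by Litchfield-Wilcoxon.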
# [19] = system: Mus musculus; assay: Antiexploratory activity (EXPL) of mice determined by an antimex activity meter, 50 mg/kg of dose was administered perorally; Moderate inhibition (51-71%); conditions: route oral
# [20] = system: Canis familiaris; assay: Inhibition of apomorphine induced emesis in dogs at 1 mg/kg of dose.; conditions: Canis lupus familiaris
# Procedure, shortened: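 Beagle dogs (10-15 kg), groups of three, given compound po in a gelatin capsule; 2 h later apomorphine hydrochloride 0.3 mg/kg sc. Vomiting counted for 1 h; mean inhibition as percent of control. ED50 is the dose giving 50% inhibition of emesis, by Litchfield-Wilcoxon.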
# [21] = system: Mus musculus; assay: 3,4 -Dihydroxy phenylacetic acid (DOPAC) levels in mouse brain at 10 mg/kg dose.
# Procedure, shortened: (§2)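 Male Std-ddY mice, 20-25 g, dosed orally with compound in 0.5% aqueous tragacanth. DOPAC was measured fluorometrically after purification by column chromatography on Sephadex G-10 and QAE-Sephadex. Brains from five mice per compound were pooled for each determination.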
# [22] = system: Mus musculus; assay: Exploratory activity of mice determined by an antimex activity meter, 10 mg/kg of dose was administered perorally; conditions: route oral
# [23] = system: Mus musculus; assay: 3,4 -Dihydroxy phenylacetic acid (DOPAC) levels in mouse brain at 50 mg/kg dose.; procedure, shortened: as §2
# [24] = system: Mus musculus; assay: Antiexploratory activity (EXPL) of mice determined by an antimex activity meter, 10 mg/kg of dose was administered perorally; No inhibition; conditions: route oral
# [25] = system: Mus musculus; assay: The homovanillic acid (HVA) levels in mouse brain at 50 mg/kg of dose.; procedure, shortened: as §1
# [26] = system: Mus musculus; assay: Antitremorine activity(TRM) of mice after peroral administration of 50 mg/kg of compound; No inhibition; conditions: route oral
# [27] = system: Mus musculus; assay: Antimaximal electroshock seizure activity was determined in mice when administered perorally; conditions: po
# [28] = system: Mus musculus; assay: Antipentylene tetrazole activity was determined in mice when administered perorally; conditions: po
# Procedure, shortened: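 Groups of five male Std-ddY mice received compound orally in 0.5% tragacanth, then pentylenetetrazole 175 mg/kg ip. Blockade of the tonic extensor component scored as anticonvulsant. ED50 was the dose protecting 50% of animals (Litchfield-Wilcoxon).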
compound,measurement,setting,value
CCc1ccc2c(c1)CC=C(c1ccccc1)C(N1CCN(C(C)C)CC1)=N2.O=C(O)/C=C/C(=O)O,inhibition in vivo at 100 mg/kg,[1],< 30%
same,inhibition in vivo at 100 mg/kg,[2],51%
same,Activity,[3],5
same,Inhibition,[4],<30%
same,Activity,[5],0
Fc1ccc(C2=CCc3ccccc3N=C2N2CCNCC2)cc1,inhibition in vivo at 50 mg/kg,[6],31%
same,inhibition in vivo at 50 mg/kg,[7],31%
CCCN1CCN(C2=Nc3ccc(CC)cc3CC=C2c2ccccc2)CC1.O=C(O)/C=C/C(=O)O,Activity,[8],0
same,inhibition in vivo at 100 mg/kg,[1],< 30%
same,inhibition in vivo at 100 mg/kg,[9],31%
same,Inhibition,[4],<30%
COc1ccc(C2=CCc3ccccc3N=C2N2CCN(C)CC2)cc1,inhibition in vivo at 50 mg/kg,[6],31%
same,inhibition in vivo at 50 mg/kg,[10],< 30%
OCCN1CCN(C2=Nc3ccccc3CC=C2c2ccc(O)cc2)CC1,inhibition in vivo at 50 mg/kg,[11],< 30%
same,inhibition in vivo at 50 mg/kg,[10],< 30%
O=C(CCCN1CCN(C2=Nc3ccccc3CC=C2c2ccc(Cl)cc2)CC1)c1ccc(F)cc1,inhibition in vivo at 50 mg/kg,[7],31%
same,inhibition in vivo at 50 mg/kg,[11],< 30%
Clc1ccc2c(c1)N=C(N1CCNCC1)C(c1ccccc1)=CC2.O=C(O)/C=C/C(=O)O,inhibition in vivo at 100 mg/kg,[12],< 30%
same,Activity,[8],0
same,inhibition in vivo at 100 mg/kg,[13],31%
same,inhibition in vivo at 100 mg/kg,[14],31%
C#CCN1CCN(C2=Nc3ccc(Br)cc3CC=C2c2ccccc2)CC1,Activity,[8],0
same,inhibition in vivo at 100 mg/kg,[1],< 30%
same,inhibition in vivo at 100 mg/kg,[15],< 30%
same,inhibition in vivo at 100 mg/kg,[16],< 30%
OC1(c2ccc(Cl)cc2)CCN(C2=Nc3ccccc3CC=C2c2ccccc2)CC1,inhibition in vivo at 100 mg/kg,[12],< 30%
same,Activity,[8],0
same,inhibition in vivo at 100 mg/kg,[1],< 30%
same,inhibition in vivo at 100 mg/kg,[14],31%
CCCN1CCN(C2=Nc3ccccc3CC=C2c2ccc(F)cc2)CC1.O=C(O)/C=C/C(=O)O,Control,[17],328%
same,inhibition in vivo at 50 mg/kg,[18],61.4%
same,inhibition in vivo at 50 mg/kg,[19],51%
same,inhibition in vivo at 1 mg/kg,[20],100%
same,Control,[21],166%
same,inhibition in vivo at 10 mg/kg,[22],18.5%
same,Control,[23],317%
same,inhibition in vivo at 10 mg/kg,[24],< 30%
same,Control,[25],557%
CCCCN1CCN(C2=Nc3ccc(CC)cc3CC=C2c2ccccc2)CC1.O=C(O)/C=C/C(=O)O,Activity,[8],0
same,inhibition in vivo at 100 mg/kg,[1],< 30%
same,inhibition in vivo at 100 mg/kg,[9],31%
same,Inhibition,[4],<30%
Clc1ccc(C2=CCc3ccccc3N=C2N2CCN(Cc3ccccc3)CC2)cc1,inhibition in vivo at 50 mg/kg,[6],31%
same,inhibition in vivo at 50 mg/kg,[10],< 30%
Clc1ccc(C2=CCc3ccccc3N=C2N2CCCCC2)cc1,Activity,[8],0
same,inhibition in vivo at 100 mg/kg,[1],< 30%
same,inhibition in vivo at 50 mg/kg,[10],< 30%
same,inhibition in vivo at 50 mg/kg,[26],< 30%
CN1CCN(C2=Nc3ccccc3CC=C2c2ccc(C(F)(F)F)cc2)CC1,inhibition in vivo at 50 mg/kg,[11],< 30%
same,inhibition in vivo at 50 mg/kg,[10],< 30%
Cl.OC1CCN(C2=Nc3ccccc3CC=C2c2ccc(F)cc2)CC1,Activity,[8],0
same,inhibition in vivo at 100 mg/kg,[1],< 30%
same,inhibition in vivo at 50 mg/kg,[10],< 30%
same,inhibition in vivo at 50 mg/kg,[26],< 30%
CN1CCN(C2=Nc3ccc(F)cc3CC=C2c2ccccc2)CC1.Cl.Cl,inhibition in vivo at 100 mg/kg,[12],< 30%
same,Activity,[8],0
same,inhibition in vivo at 100 mg/kg,[1],< 30%
same,ED50,[27],> 500 mg/kg
same,ED50,[28],> 200 mg/kg
same,inhibition in vivo at 100 mg/kg,[14],31%
